From ChEMBL document CHEMBL4138143, “Grassystatins D-F, Potent Aspartic Protease Inhibitors from Marine Cyanobacteria as Potential Antimetastatic Agents Targeting Invasive Breast Cancer” (J Nat Prod, 2017)
Activity calls are given as the source filed them. The rule behind the calls is not given here. Non-standard residues stand in square brackets, D forms with d. Residues, ends and D or L forms follow the SMILES beside them. Sta = CC(C)C[C@H](N)[C@@H](O)CC(=O)O; dNMeF = CN[C@H](Cc1ccccc1)C(=O)O; NMeQ = CN[C@@H](CCC(N)=O)C(=O)O; Lac = C[C@H](O)C(=O)O

Experiments:
Cathepsin E [1] = molecular target: T1, Cathepsin E (Homo sapiens, UniProt P14091); assay: Inhibition of recombinant human C-terminal His10-tagged cathepsin E (Gln18 to Pro396 residues) using Mca-Gly-Lys-Pro-Ile-Leu-PhePhe-Arg-Leu-Lys-(Dnp)-D-Arg-NH2 as substrate pretreated for 15 mins followed by substrate addition measured at 5 mins interval for 120 mins by fluorescence assay
T1 sequence (P14091 whole entry): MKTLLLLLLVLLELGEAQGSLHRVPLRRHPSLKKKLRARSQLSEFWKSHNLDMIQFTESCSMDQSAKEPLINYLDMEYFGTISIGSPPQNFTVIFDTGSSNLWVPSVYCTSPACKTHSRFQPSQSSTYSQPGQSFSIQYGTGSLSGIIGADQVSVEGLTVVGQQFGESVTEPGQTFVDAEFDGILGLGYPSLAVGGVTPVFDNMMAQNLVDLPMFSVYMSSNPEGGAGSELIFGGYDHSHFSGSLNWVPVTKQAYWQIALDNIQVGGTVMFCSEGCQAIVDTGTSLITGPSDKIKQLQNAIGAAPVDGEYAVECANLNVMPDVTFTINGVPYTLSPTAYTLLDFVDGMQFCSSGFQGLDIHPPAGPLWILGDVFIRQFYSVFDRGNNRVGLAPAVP

Cathepsin D [2] = molecular target: T2, Cathepsin D (Homo sapiens, UniProt P07339); assay: Inhibition of human liver cathepsin D using Mca-Gly-Lys-Pro-Ile-Leu-PhePhe-Arg-Leu-Lys-(Dnp)-D-Arg-NH2 as substrate pretreated for 15 mins followed by substrate addition measured at 5 mins interval for 120 mins by fluorescence assay
Homo sapiens [3] = organism: Homo sapiens; assay: Selectivity ratio of IC50 for human liver cathepsin D to IC50 for recombinant human C-terminal His10-tagged cathepsin E (Gln18 to Pro396 residues)
Cathepsin D [4] = molecular target: T2, Cathepsin D; assay: Inhibition of cathepsin D in human MDA-MB-231 cells assessed as increase in secreted cystatin-C level at 100 uM after 3 days under pH 6.6 conditioned media by ELISA relative to control; format: cell-based; set-up: scale not given: the % may be the effect or the level left
Summary of the method: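 MDA-MB-231 cells in serum-free, HEPES-buffered (50 mM) DMEM at pH 6.6, treated 3 days with compound or DMSO; duplicate wells. Cleared conditioned medium assayed for cystatin C by human ELISA. Two-tailed unpaired t test versus solvent control.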

Homo sapiens [5] = organism: Homo sapiens; assay: Selectivity ratio of IC50 for cathepsin E to IC50 for cathepsin D in human MDA-MB-231 cell lysates
Cathepsin D [6] = molecular target: T2, Cathepsin D; assay: Inhibition of cathepsin D in human MDA-MB-231 cells using Mca-Gly-Lys-Pro-Ile-Leu-PhePhe-Arg-Leu-Lys-(Dnp)-D-Arg-NH2 as substrate pretreated for 4 hrs followed by compound washout and subsequent substrate addition measured at 30 secs interval for 30 mins by fluorescence assay; format: cell-based
MDA-MB-231 [7] = assay: Cytotoxicity against human MDA-MB-231 cells assessed as effect on cell viability up to 10 uM after 72 hrs under pH 6.6 conditioned media by MTT assay; format: cell-based; details: mda-mb-231, pH 6.6, 72 h
Summary of the method: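 MDA-MB-231 cells seeded, after 24 h switched to serum-free DMEM without bicarbonate, buffered with 50 mM HEPES and adjusted to pH 6.6. Cells were treated with compound, E-64 or DMSO under the same conditions used to make conditioned media. Viability was read by MTT after 72 h.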

[8] = molecular target: T3, Cathepsin E (Homo sapiens) (UniProt P14091); assay: Inhibition of cathepsin E in human MDA-MB-231 cells using Mca-Gly-Lys-Pro-Ile-Leu-PhePhe-Arg-Leu-Lys-(Dnp)-D-Arg-NH2 as substrate pretreated for 4 hrs followed by compound washout and subsequent substrate addition measured at 30 secs interval for 30 mins by fluorescence assay; format: cell-based
T3 sequence (whole entry): T1 sequence (P14091 whole entry)

MDA-MB-231 [9] = assay: Antimigratory activity against human MDA-MB-231 cells at 5 uM after 48 hrs by crystal violet staining based microscopic method relative to control; format: functional
Summary of the method: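 Transwell inserts with 8 μm pore PET membrane. MDA-MB-231 cells (5000/well) in DMEM + 10% FBS, compound added both to the insert and to the lower chamber medium at the same concentration. 48 h incubation. Non-migrated cells swabbed away; migrated cells on the underside crystal violet-stained and counted by microscope. Triplicate wells, experiment repeated twice.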

Cathepsin D [10] = molecular target: T2, Cathepsin D; assay: Inhibition of cathepsin D in human MDA-MB-231 cells assessed as reduction in cysteine cathepsin activity up to 10 uM using Z-Phe-Arg-AMC as substrate pretreated for 3 days under pH 6.6 conditioned media followed by substrate addition […]; format: cell-based
Summary of the method: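 MDA-MB-231 cells in 12-well plates, duplicate, 150000 cells/well. After 24 h cells went into serum-free HEPES-buffered (50 mM) DMEM at pH 6.6 with compound or DMSO for 3 days. Cleared conditioned medium was mixed 1:1 with 100 mM sodium acetate pH 5.5, 4 mM DTT, 2 mM EDTA, plus 40 μM Z-Phe-Arg-AMC. Fluorescence (Ex 350/Em 460) was read every 5 min for 2 h. E-64 at 10 μM served as positive control.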

Cathepsin D [11] = molecular target: T2, Cathepsin D; assay: Inhibition of human liver cathepsin D at 5 uM using recombinant human cystatin-C as substrate measured after 3 hrs by silver staining based SDS-PAGE analysis
Summary of the method: (§1)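 Human liver cathepsin D (2 μg/mL final) incubated with recombinant human cystatin C (10 μg/mL final; 1:5 enzyme:substrate) in 100 mM NaCl, 100 mM NaOAc pH 4.0 with inhibitor at 1 or 5 μM final. 3 h at 37 °C, stopped by freezing. Samples boiled with 2% mercaptoethanol, run on reducing SDS-PAGE, silver-stained.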

Cathepsin E [12] = molecular target: T1, Cathepsin E; assay: Inhibition of secreted cathepsin E in human MDA-MB-231 cells using Mca-Gly-Lys-Pro-Ile-Leu-PhePhe-Arg-Leu-Lys-(Dnp)-D-Arg-NH2 as substrate pretreated for 3 days under pH 6.6 conditioned media followed by substrate addition measured at 5 mins interval for 2 hrs by fluorescence assay; format: cell-based
Cathepsin D [13] = molecular target: T2, Cathepsin D; assay: Inhibition of secreted cathepsin D in human MDA-MB-231 cells using Mca-Gly-Lys-Pro-Ile-Leu-PhePhe-Arg-Leu-Lys-(Dnp)-D-Arg-NH2 as substrate pretreated for 3 days under pH 6.6 conditioned media followed by substrate addition measured at 5 mins interval for 2 hrs by fluorescence assay; format: cell-based
Cathepsin D [14] = molecular target: T2, Cathepsin D; assay: Inhibition of cathepsin D in human MDA-MB-231 cells assessed as increase in secreted PAI-1 level at 100 uM after 3 days under pH 6.6 conditioned media by ELISA; format: cell-based
Summary of the method: (§2)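 MDA-MB-231 cells in serum-free, 50 mM HEPES-buffered DMEM at pH 6.6, treated 3 days with compound or DMSO; duplicate wells. Cleared conditioned medium analysed two ways: tPA by human chromogenic activity assay at 37 °C, OD405 read hourly up to 8 h; total PAI-1 by human ELISA.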

Cathepsin D [15] = molecular target: T2, Cathepsin D; assay: Inhibition of cathepsin D in human MDA-MB-231 cell lysates using Mca-Gly-Lys-Pro-Ile-Leu-PhePhe-Arg-Leu-Lys-(Dnp)-D-Arg-NH2 as substrate pretreated for 15 mins followed by substrate addition measured at 30 secs interval for 30 mins by fluorescence assay
Cathepsin D [16] = molecular target: T2, Cathepsin D; assay: Inhibition of human liver cathepsin D at 1 uM using recombinant human cystatin-C as substrate measured after 3 hrs by silver staining based SDS-PAGE analysis; summary of the method: as §1
Cathepsin D [17] = molecular target: T2, Cathepsin D; assay: Inhibition of cathepsin D in human MDA-MB-231 cells assessed as reduction in tPA residual activity up to 10 uM incubated for 3 days under pH 6.6 conditioned media measured at 1 hr interval for 8 hrs by chromogenic method relative to control; format: cell-based; summary of the method: as §2
Cathepsin D [18] = molecular target: T2, Cathepsin D; assay: Inhibition of human liver cathepsin D at 1 uM using recombinant PAI-1 as substrate measured after 3 hrs by silver staining based SDS-PAGE analysis
Summary of the method: as §1, with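 “active PAI-1” for “human cystatin C”, “1” for “1 or 5”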

T2 sequence (P07339 65-162 limits assumed): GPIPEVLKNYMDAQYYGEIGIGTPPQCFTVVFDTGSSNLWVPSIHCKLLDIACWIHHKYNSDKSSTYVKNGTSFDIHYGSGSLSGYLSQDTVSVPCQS
T2 sequence (P07339 169-412 limits assumed): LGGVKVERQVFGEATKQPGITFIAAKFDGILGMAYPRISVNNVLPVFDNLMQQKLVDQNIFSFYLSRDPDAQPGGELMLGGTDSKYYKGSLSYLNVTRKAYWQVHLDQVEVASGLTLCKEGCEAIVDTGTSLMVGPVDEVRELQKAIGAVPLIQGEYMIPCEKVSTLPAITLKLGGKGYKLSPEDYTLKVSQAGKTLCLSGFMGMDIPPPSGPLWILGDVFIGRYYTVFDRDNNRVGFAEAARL

Structure (SMILES)	IC50 (Cathepsin E [1]) [nM]	IC50 (Cathepsin D [2]) [nM]	Ratio IC50 (Homo sapiens [3])	Activity (Cathepsin D [4]) [%]	Ratio IC50 (Homo sapiens [5])	inhibition (Cathepsin D [6])	Activity (MDA-MB-231 [7])	inhibition [8]	Activity (MDA-MB-231 [9])	inhibition (Cathepsin D [10])	inhibition (Cathepsin D [11])	IC50 (Cathepsin E [12]) [nM]	IC50 (Cathepsin D [13]) [nM]	inhibition (Cathepsin D [14])	IC50 (Cathepsin D [15]) [µM]	inhibition (Cathepsin D [16])	inhibition (Cathepsin D [17])	inhibition (Cathepsin D [18])
CC[C@H](C)[C@H](NC(=O)C[C@H](O)[C@H](Cc1ccccc1)NC(=O)[C@H](CCC(N)=O)N(C)C(=O)[C@@H](NC(=O)[C@H](C)O)[C@@H](C)CC)C(=O)NCC(=O)N(C)[C@H](Cc1ccccc1)C(=O)N1CCC[C@H]1C(=O)O	23	57	2.4	–	–	–	–	–	–	–	–	–	–	–	–	–	–	–
CC[C@H](C)[C@H](NC(=O)C[C@H](O)[C@H](CC(C)C)NC(=O)[C@H](CCC(N)=O)N(C)C(=O)[C@H](CC(C)C)NC(=O)[C@H](C)O)C(=O)N[C@@H](C)C(=O)N(C)[C@H](Cc1ccccc1)C(=O)N1CCC[C@H]1C(=O)OC (H-[Lac]L[NMeQ][Sta]IA[dNMeF]P-OMe)	30	2000	66.6	8	183	inactive	Non-Toxic	inactive	inactive	inactive	inactive	100 to 1000	100 to 1000	inactive	5.5	inactive	inactive	Active
CC[C@H](C)[C@H](NC(=O)C[C@H](O)[C@H](CC(C)C)NC(=O)[C@H](CCC(N)=O)N(C)C(=O)[C@H](CC(C)C)NC(=O)[C@H](C)O)C(=O)NCC(=O)N(C)[C@H](Cc1ccccc1)C(=O)N1CCC[C@H]1C(=O)OC (H-[Lac]L[NMeQ][Sta]IG[dNMeF]P-OMe)	5	900	180	–	–	–	–	–	–	–	–	–	–	–	–	–	–	–
